From ChEMBL document CHEMBL1240379, “Combined ramR mutation and presence of a Tn1721-associated tet(A) variant in a clinical isolate of Salmonella enterica serovar Hadar resistant to tigecycline” (2010)
≈ marks a conversion by molar mass, not a printed value.

Tests used:
[1] = system: Escherichia coli; experiment: Antibacterial activity against Escherichia coli DH10B by Etest method; format: functional; conditions: K-12 DH10B
[2] = system: Escherichia coli; experiment: Antibacterial activity against Escherichia coli DH10B expressing SK2 plasmid by Etest method; format: functional; conditions: K-12 DH10B
[3] = Antibacterial activity against Salmonella enterica serovar Hadar VA5649 by Etest method; format: functional, Salmonella enterica subsp. enterica serovar Hadar
[4] = system: Escherichia coli; experiment: Antibacterial activity against Escherichia coli DH10B harboring Tn1721-tet(A) carrying plasmid by Etest method; format: functional; conditions: K-12 DH10B
[5] = system: Escherichia coli; experiment: Antibacterial activity against Escherichia coli DH10B expressing Tn1721-tet(A) carrying plasmid SK2 by Etest method; format: functional; conditions: K-12 DH10B
[6] = Antibacterial activity against Salmonella enterica serovar Hadar VA5649 harboring wild type ramR-2313 gene by Etest method; format: functional, Salmonella enterica subsp. enterica serovar Hadar
[7] = system: Salmonella enterica; experiment: Antibacterial activity against wild type Salmonella enterica TY2313 by Etest method; format: functional
[8] = Antibacterial activity against Salmonella enterica serovar Hadar VA5649 expressing ACYC177 plasmid by Etest method; format: functional, Salmonella enterica subsp. enterica serovar Hadar
[9] = Antibacterial activity against Salmonella enterica serovar Hadar VA5649 harboring ramR-5649 mutant gene by Etest method; format: functional, Salmonella enterica subsp. enterica serovar Hadar
[10] = Antibacterial activity against Salmonella enterica serovar Hadar VA5649 by both microdilution assay; format: functional, Salmonella enterica subsp. enterica serovar Hadar
How it was run: (§1)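 Tigecycline MIC by broth microdilution using a commercial tigecycline panel with freshly prepared Mueller-Hinton II broth less than 12 h old. Susceptible, intermediate or resistant category assigned by EUCAST clinical breakpoints.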

[11] = system: Escherichia coli; experiment: Antibacterial activity against Escherichia coli DH10B expressing Tn1721-tet(A) carrying plasmid SK2 by broth microdilution assay; format: functional; conditions: K-12 DH10B; how it was run: as §1
[12] = system: Salmonella enterica; experiment: Antibacterial activity against wild type Salmonella enterica TY2313 by broth microdilution assay; format: functional
How it was run: (§2)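 MIC by broth microdilution on a commercial ready-made drug panel, using freshly prepared Mueller-Hinton II broth (under 12 h old). MIC categories interpreted against EUCAST clinical breakpoints (susceptible, intermediate or resistant).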

[13] = system: Escherichia coli; experiment: Antibacterial activity against Escherichia coli DH10B harboring Tn1721-tet(A) carrying plasmid by broth microdilution assay; format: functional; conditions: K-12 DH10B; how it was run: as §1
[14] = Antibacterial activity against Salmonella enterica serovar Hadar VA5649 harboring ramR-5649 mutant gene by both microdilution assay; format: functional, Salmonella enterica subsp. enterica serovar Hadar; how it was run: as §1
[15] = system: Escherichia coli; experiment: Antibacterial activity against Escherichia coli DH10B by broth microdilution assay; format: functional; conditions: K-12 DH10B; how it was run: as §2
[16] = Antibacterial activity against Salmonella enterica serovar Hadar VA5649 harboring wild type ramR-2313 gene by both microdilution assay; format: functional, Salmonella enterica subsp. enterica serovar Hadar; how it was run: as §1
[17] = Antibacterial activity against Salmonella enterica serovar Hadar VA5649 expressing ACYC177 plasmid by both microdilution assay; format: functional, Salmonella enterica subsp. enterica serovar Hadar; how it was run: as §1
[18] = system: Escherichia coli; experiment: Antibacterial activity against Escherichia coli DH10B expressing SK2 plasmid by broth microdilution assay; format: functional; conditions: K-12 DH10B; how it was run: as §2

CN(C)c1ccc(O)c2c1C[C@H]1C[C@H]3[C@H](N(C)C)C(O)=C(C(N)=O)C(=O)[C@@]3(O)C(O)=C1C2=O [MINOCYCLINE]
MIC [1]: 0.75 µg/mL (≈ 1.64 µM) | MIC [2]: 0.75 µg/mL (≈ 1.64 µM) | MIC [3]: 32 µg/mL (≈ 69.9 µM) | MIC [4]: 8 µg/mL (≈ 17.5 µM) | MIC [5]: 8 µg/mL (≈ 17.5 µM)

O=C(N[C@H](CO)[C@H](O)c1ccc([N+](=O)[O-])cc1)C(Cl)Cl [CHLORAMPHENICOL]
MIC [6]: 2 µg/mL (≈ 6.19 µM) | MIC [7]: 2 µg/mL (≈ 6.19 µM) | MIC [3]: 8 µg/mL (≈ 24.8 µM) | MIC [8]: 8 µg/mL (≈ 24.8 µM) | MIC [9]: 8 µg/mL (≈ 24.8 µM)

O=C(O)c1cn(C2CC2)c2cc(N3CCNCC3)c(F)cc2c1=O [CIPROFLOXACIN]
MIC [6]: 0.25 µg/mL (≈ 0.754 µM) | MIC [3]: 1 µg/mL (≈ 3.02 µM) | MIC [8]: 1 µg/mL (≈ 3.02 µM) | MIC [9]: 1 µg/mL (≈ 3.02 µM)

CN(C)c1cc(NC(=O)CNC(C)(C)C)c(O)c2c1C[C@H]1C[C@H]3[C@H](N(C)C)C(O)=C(C(N)=O)C(=O)[C@@]3(O)C(O)=C1C2=O [TIGECYCLINE]
MIC [10]: 16 µg/mL (≈ 27.3 µM) | MIC [11]: 0.25 µg/mL (≈ 0.427 µM) | MIC [12]: 0.25 µg/mL (≈ 0.427 µM) | MIC [13]: 0.25 µg/mL (≈ 0.427 µM) | MIC [14]: 16 µg/mL (≈ 27.3 µM) | MIC [15]: 0.065 µg/mL (≈ 0.111 µM) | MIC [16]: 2 µg/mL (≈ 3.41 µM) | MIC [17]: 16 µg/mL (≈ 27.3 µM) | MIC [18]: 0.065 µg/mL (≈ 0.111 µM)
